Experimental data reported in ChEMBL document CHEMBL1125366, “Low molecular weight, non-peptide fibrinogen receptor antagonists” (J Med Chem, 1992).
Square brackets hold non-standard residues; d marks the D form. Peptide text beside a SMILES is read from it. * marks the point of attachment. 3Abz = Nc1cccc(C(=O)O)c1; Boc = CC(C)(C)OC(=O)*

How the values were obtained:
[1] = Inhibition of platelet aggregation in human-platelet rich plasma(h-PRP) induced by thrombin; format: functional
Procedure, shortened: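 Citrated human PRP with serial inhibitor dilutions; aggregation triggered by thrombin at 0.2 unit/mL (final) and followed as rate of light transmission change in an aggregometer; plasma from at least four donors.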

[2] = Inhibition of platelet aggregation in human-platelet rich plasma(h-PRP) induced by adenosine 5'-diphosphate-(ADP); format: functional
Procedure, shortened: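 Citrated human PRP with serial inhibitor dilutions; aggregation triggered by 10 μM ADP (final) and followed as rate of light transmission change in an aggregometer; plasma from at least four donors.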

[3] = Inhibition of platelet aggregation in human-platelet rich plasma(h-PRP) induced by collagen; format: functional
Procedure, shortened: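 Citrated human PRP with serial inhibitor dilutions; aggregation triggered by collagen at 2.5 μg/mL (final) and followed as rate of light transmission change in an aggregometer; plasma from at least four donors.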

[4] = molecular target: Integrin alpha-V/beta-3 (Homo sapiens) (UniProt P05106+P06756); assay: Inhibition of fibrinogen binding to immobilized vitronectin receptor; format: protein-complex assay; design: reference not given here
[5] = molecular target: T1, Integrin alpha-IIb/beta-3 (Homo sapiens) (UniProt P05106+P08514); assay: (§1) Inhibition of fibrinogen binding to immobilized fibrinogen receptor; format: protein-complex assay; design: reference not given here
[6] = molecular target: T1, Integrin alpha-IIb/beta-3 (Homo sapiens); assay: as §1; format: protein-complex assay

Compound | IC50 [1] [nM] | IC50 [2] [nM] | IC50 [3] [nM] | Ratio [4] | Ratio [5] | Ratio [6]
N=C(N)c1ccc(C(=O)NCC(=O)N[C@@H](CC(=O)O)C(=O)N[C@@H](Cc2ccccc2)C(=O)O)cc1 | 78000 | – | 76000 | 570 | 1 | –
C[C@@]1(C(=O)N2CCC(OCC(=O)O)CC2)CCCN1C(=O)c1ccc(C(=N)N)cc1 | 49000 | 13000 | 15000 | 12000 | 0.37 | –
N=C(N)c1ccc(CC(N)C(=O)Nc2cccc(C(=O)NCCC(=O)O)c2)cc1 (stereo unspecified) | 95000 | 95000 | 153000 | 2500 | 10 | –
COC(=O)COc1ccc(C[C@H](C)NS(=O)(=O)c2ccc(C(=N)N)cc2)cc1 | – | – | 11000 | – | – | –
N=C(N)c1ccc(C(=O)NCCC(=O)NCCC(=O)O)cc1 | 900 | 1100 | 900 | – | 0.007 | –
CC(C)[C@H](NC(=O)[C@H](CC(=O)O)NC(=O)CNC(=O)[C@@H](N)CCCNC(=N)N)C(=O)O (H-RGDV-OH) | 98000 | 127000 | 151000 | 0.6 | 0.63 | –
C[C@@H](Cc1ccc(OCC(=O)O)cc1)NS(=O)(=O)c1ccc(C(=N)N)cc1 | 9300 | 7400 | 11000 | 1700 | 0.34 | –
C[C@@H](NC(=O)c1ccc(C(=N)N)cc1)C(=O)N1CCC(OCC(=O)O)CC1 | 1100 | 900 | 1100 | > 9000 | 0.007 | –
N=C(N)NCCC[C@H](N)C(=O)NCC(=O)N[C@@H](CC(=O)O)C(=O)N[C@@H](Cc1ccccc1)C(=O)O (H-RGDF-OH) | 21000 | 19000 | 38000 | 3.5 | 0.3 | –
CC(C)[C@H](NC(=O)[C@H](CC(=O)O)NC(=O)c1cccc(NC(=O)[C@H](CCCN=C(N)N)NC(=O)OC(C)(C)C)c1)C(=O)O (Boc-R[3Abz]DV-OH) | 4400 | 4900 | 7000 | 250 | 0.06 | –
N=C(N)c1cccc(S(=O)(=O)NCCc2ccc(OCC(=O)O)cc2)c1 | > 200000 | > 200000 | > 200000 | – | – | 24
CC(C)[C@H](NC(=O)[C@H](CC(=O)O)NC(=O)CNC(=O)CCc1ccc(C(=N)N)cc1)C(=O)O | – | – | 2300 | – | – | –
NC(N)=NCCC[C@H](N)C(=O)Nc1cccc(C(=O)NCCC(=O)O)c1 | 68000 | 51000 | 50000 | 900 | 1.3 | –
CC(C)[C@H](NC(=O)[C@H](CC(=O)O)NC(=O)CCCNC(=O)c1ccc(C(=N)N)cc1)C(=O)O | 700 | 700 | 700 | 1700 | 0.002 | –
NCc1ccc(C(=O)Nc2cccc(C(=O)NCCC(=O)O)c2)cc1 | – | – | 9600 | – | – | –
C[C@H](Cc1ccc(OCC(=O)O)cc1)NS(=O)(=O)c1ccc(C(=N)N)cc1 | 103000 | 115000 | 102000 | > 30000 | 10.5 | –
N=C(N)NCCC[C@H](N)C(=O)NCC(=O)N[C@@H](CC(=O)O)C(=O)N[C@@H](CO)C(=O)O | 135000 | 88000 | 142000 | 1 | 1 | –
CC(C)(Oc1ccc(CCNS(=O)(=O)c2ccc(C(=N)N)cc2)cc1)C(=O)O | > 200000 | > 200000 | > 200000 | – | > 100 | –
N=C(N)c1ccc(S(=O)(=O)NCCc2ccc(OCC(=O)O)cc2)cc1 | 12000 | 15000 | 12000 | – | 0.2 | –

Compounds with a lower IC50 [3], results first:

IC50 [1] [nM] | IC50 [2] [nM] | IC50 [3] [nM] | Ratio [4] | Ratio [5] | Ratio [6] | Compound
500 | 200 | 400 | 8000 | 0.0005 | – | N=C(N)c1ccc(C(=O)Nc2cccc(C(=O)NCCC(=O)O)c2)cc1
500 | 900 | 300 | 2300 | 0.45 | – | COC(=O)COc1ccc(CCNC(=O)c2ccc(C(=N)N)cc2)cc1
50 | 50 | 70 | > 27000 | 0.0007 | – | C[C@H](NC(=O)c1ccc(C(=N)N)cc1)C(=O)N1CCC(OCC(=O)O)CC1 [RO-44-3888]
500 | 700 | 600 | 700 | 0.02 | – | CC(C)[C@H](NC(=O)[C@H](CC(=O)O)NC(=O)CNC(=O)COc1ccc(C(=N)N)cc1)C(=O)O
130 | 120 | 100 | 8000 | 0.002 | – | COc1ccc(CCNC(=O)[C@H](CC(=O)O)NC(=O)CCNC(=O)c2ccc(C(=N)N)cc2)cc1
70 | 60 | 60 | 4500 | 0.0003 | – | N=C(N)c1ccc(C(=O)NCCC(=O)N[C@@H](CC(=O)O)C(=O)N[C@@H](Cc2ccccc2)C(=O)O)cc1
30 | 20 | 30 | > 30000 | 0.0001 | – | C[C@H](NC(=O)c1ccc(C(=N)N)cn1)C(=O)N1CCC(OCC(=O)O)CC1
100 | 200 | 400 | 280 | 0.004 | – | N=C(N)c1ccc(C(=O)NCCCCC(=O)N[C@@H](CC(=O)O)C(=O)N[C@@H](Cc2ccccc2)C(=O)O)cc1
50 | 60 | 110 | – | 0.002 | – | N=C(N)c1ccc(C(=O)N2CCC[C@H]2C(=O)N2CCC(OCC(=O)O)CC2)cc1
400 | 800 | 300 | 1300 | 0.028 | – | N=C(N)c1ccc(C(=O)NCCc2ccc(OCC(=O)O)cc2)cc1
20 | 50 | 40 | – | 6e-05 | – | N=C(N)c1ccc(C(=O)NCCC(=O)N[C@@H](CC(=O)O)C(=O)N[C@@H](Cc2ccc(O)cc2)C(=O)O)cc1
30 | 30 | 20 | 17500 | 0.0002 | – | N=C(N)c1ccc(C(=O)N[C@@H](Cc2ccc(O)cc2)C(=O)N2CCC(OCC(=O)O)CC2)cc1 [LAMIFIBAN]
70 | 100 | 70 | > 30000 | 0.009 | – | N=C(N)c1ccc(C(=O)N[C@@H](CCCN)C(=O)N2CCC(OCC(=O)O)CC2)cc1
40 | 30 | 20 | > 20000 | 0.001 | – | N=C(N)c1ccc(C(=O)NCC(=O)c2ccc(OCC(=O)O)cc2)nc1
380 | 350 | 340 | > 30000 | 0.02 | – | N=C(N)c1ccc(C(=O)N[C@@H](CC(=O)O)C(=O)N2CCC(OCC(=O)O)CC2)cc1
90 | 110 | 100 | > 8000 | 0.008 | – | N=C(N)c1ccc(C(=O)NCC(=O)N2CCC(OCC(=O)O)CC2)cc1
90 | 90 | 130 | 8400 | 0.004 | – | N=C(N)c1ccc(C(=O)NCC(=O)c2ccc(OCC(=O)O)cc2)cc1
300 | 300 | 500 | 560 | 0.001 | – | CC(C)[C@H](NC(=O)[C@H](CC(=O)O)NC(=O)CNC(=O)Cc1ccc(C(=N)N)cc1)C(=O)O
60 | 70 | 70 | 37000 | 0.0001 | – | CN(CC(=O)c1ccc(OCC(=O)O)c(OCC(=O)O)c1)C(=O)c1ccc(C(=N)N)cc1
